Published values collected from several papers.
Protocols differ between the studies behind these lines.
Target: STE20/SPS1-related proline-alanine-rich protein kinase (STK39, Homo sapiens, UniProt Q9UEW8)

| SMILES | test | setting | quantity | value |
| --- | --- | --- | --- | --- |
| CCC(=O)N[C@@H]1CC[C@H](C(=O)N(C)c2ccc(-c3nc4ccccc4o3)cc2)C1 | cell-free assay, competition with immobilised ligand | 1 µM | remaining binding | 73% |
| Cn1cnc(Br)c1C1=CN(c2ncnc3[nH]cnc23)CCS1 | enzyme activity, inhibitor, radiometric | 50 nM | inhibition | 65.5% |
| Cc1ccc(C(=O)Nc2ccc(CN3CCN(C)CC3)c(C(F)(F)F)c2)cc1C#Cc1cnc2cccnn12 | enzyme activity, inhibitor | 23.5 nM | remaining activity | 85% |
| Cc1c(NC(=O)c2cc(C(N)=O)nc3cc(F)ccc23)c(C(F)(F)F)nn1Cc1ccc(C(C)(C)C)cc1 | cell-free assay, competition with immobilised ligand | 1 µM | remaining binding | 100% |
| O=C(Nc1cnn(-c2csc(C(=O)NC3COC3)c2)c1)Nc1c(F)cccc1Cl | enzyme activity, inhibitor | 5 µM | remaining activity | 82.3% |
| Nc1ncnc2occ(-c3ccc(NC(=O)Nc4cc(C(F)(F)F)ccc4F)cc3)c12 | cell-free assay, inhibitor | 20 µM | remaining signal | 19% |
| O=C1Nc2ccc(Cl)cc2C1=Cc1cc(Cl)c(O)c(Cl)c1 | cell-free assay | 0.5 µM | remaining signal | 97% |
| CNC(=O)Nc1ccc2c(c1)[C@@]1(CC2)OC(=O)N(CC(=O)N(Cc2ccc(F)cc2)[C@@H](C)C(F)(F)F)C1=O | cell-free assay, competition with immobilised ligand | 1 µM | remaining binding | 100% |
| COc1ccc(COc2ccc(Cc3cnc(N)nc3N)cc2OC)cc1 | cell-free assay | 0.5 µM | remaining signal | 87.6% |
| CC(C)(C)c1nc2c(s1)c1nc(N)ncc1c1ccc(NS(=O)(=O)c3c(F)cccc3F)c(F)c12 | enzyme activity, inhibitor, radiometric | 1 µM | remaining activity | 92% |
| COc1cc2c(N3CCN(C(=O)Nc4ccc(OC(C)C)cc4)CC3)ncnc2cc1OCCCN1CCCCC1 | cell-free assay | 0.5 µM | remaining signal | 93.2% |
| Cc1sc(C(=O)NC2COC2)cc1-n1cc(NC(=O)Nc2c(F)cccc2Cl)cn1 | enzyme activity, inhibitor | 10 µM | remaining activity | 64.5% |
